Test results: ChEMBL document CHEMBL3352304, “Synthesis and evaluation of 3-salicyloylpyridine derivatives as cytotoxic mitochondrial apoptosis inducers” (Bioorg Med Chem Lett, 2014)
The source made the active and inactive calls. The calls are words filed in the database; no cut-off is given here.

Experiments:
[1] = Cytotoxicity against human Hep cells after 48 hrs by SRB assay; type: functional, cell-based
MCF7 = assay: Cytotoxicity against human MCF7 cells after 48 hrs by SRB assay; type: functional, cell-based; settings: MCF7, 48 h
[2] = Cytotoxicity against human IMR32 cells after 48 hrs by SRB assay; type: functional, cell-based; settings: IMR-32, 48 h
[3] = Cytotoxicity against human PC3 cells after 48 hrs by SRB assay; type: functional, cell-based; settings: PC-3, 48 h
HeLa = assay: Cytotoxicity against human HeLa cells after 48 hrs by SRB assay; type: functional, cell-based
PC-3 [4] = assay: Induction of apoptosis in human PC3 cells at 2 uM incubated for 12 hrs by DAPI staining based confocal laser microscopy; type: functional, cell-based
Method in brief: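 PC-3 human prostate cancer cells (1 × 10⁶ in 1 ml medium) grown to confluence for 24 h at 37 °C, 5% CO₂, then exposed 12 h. Medium replaced with serum-free medium and cells stained with DAPI for 1 h at 37 °C. Nuclear and cell morphology imaged by laser scanning confocal fluorescence microscopy against untreated control cells.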

PC-3 [5] = assay: Induction of apoptotic morphological changes in human PC3 cells assessed as plasma membrane blebbing at cytotoxic IC50 level incubated for 12 hrs by scanning electron microscopy; type: functional, cell-based
Method in brief: (§1)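 PC-3 cells incubated with test compound at its IC₅₀ for 12 h, with 2 µM camptothecin as positive control and untreated cells as control; cell surface morphology examined by scanning electron microscopy.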

PC-3 [6] = assay: Induction of apoptotic morphological changes in human PC3 cells assessed as increase in apoptotic bodies at cytotoxic IC50 level incubated for 12 hrs by DAPI staining based confocal laser microscopy; type: functional, cell-based
Method in brief: (§2)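 PC-3 cells (1 × 10⁶) in 1 ml medium in 24-well plates grown to confluence 24 h at 37 °C, 5% CO₂, then exposed to test compound at its IC₅₀ for 12 h; camptothecin 2 µM as positive control. Medium replaced with serum-free medium, cells stained with DAPI (10 mM) 1 h at 37 °C and imaged by laser scanning confocal fluorescence microscopy against untreated control.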

PC-3 [7] = assay: Induction of apoptotic morphological changes in human PC3 cells assessed as cell size condensation at cytotoxic IC50 level incubated for 12 hrs by scanning electron microscopy; type: functional, cell-based; method in brief: as §1
PC-3 [8] = assay: Induction of apoptotic morphological changes in human PC3 cells assessed as plasma membrane blebbing at cytotoxic IC50 level incubated for 12 hrs by DAPI staining based confocal laser microscopy; type: functional, cell-based; method in brief: as §2
PC-3 [9] = assay: Induction of apoptotic morphological changes in human PC3 cells assessed as cell surface smoothening at cytotoxic IC50 level incubated for 12 hrs by scanning electron microscopy; type: functional, cell-based; method in brief: as §1
PC-3 [10] = assay: Induction of intracellular ROS generation in human PC3 cells incubated for 12 hrs by DCFH-DA dye based spectrofluorimetry; type: functional, cell-based
Method in brief: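 PC-3 cells plated at 1 × 10⁶ cells/dish in 24-well plates, adhered 6 h, then grown with or without test compound at 5, 10 and 15 µM for 12 h; DCFH-DA added 30 min before end. Trypsinized plus floating cells collected, 1 × 10⁶ cells pelleted, resuspended in ice-cold PBS (1.0 ml) and intracellular peroxides measured by spectrofluorimetry.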

PC-3 [11] = assay: Reduction in mitochondrial membrane potential in human PC3 cells incubated for 12 hrs by rhodamine-123 dye based spectrofluorimetry; type: functional, cell-based
Method in brief: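 PC-3 cells (1 × 10⁶) in 24-well plates incubated with or without test compound at 1, 5 and 10 µM for 12 h at 37 °C, 5% CO₂, washed with PBS, then loaded with rhodamine-123 1 h in serum-free medium. Fluorescence read in a plate reader at excitation 480 nm / emission 530 nm; shown with SD.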

PC-3 [12] = assay: Induction of apoptotic morphological changes in human PC3 cells assessed as spherical cell shape changes at cytotoxic IC50 level incubated for 12 hrs by DAPI staining based confocal laser microscopy; type: functional; method in brief: as §2

SMILES | IC50 [1] | IC50 (MCF7) | IC50 [2] | IC50 [3] | IC50 (HeLa) | further results
O=C(c1cccnc1)c1cc(F)ccc1O | 12 µM | 27.8 µM | 6.21 µM | 11.8 µM | 27 µM | –
O=C(c1cccnc1)c1cc(Cl)ccc1O | 27 µM | 29 µM | 19.5 µM | 24.8 µM | 24 µM | –
CC(=O)O[C@H]1C(=O)[C@@]2(C)[C@H]([C@H](OC(=O)c3ccccc3)[C@]3(O)C[C@H](OC(=O)[C@H](O)[C@@H](NC(=O)c4ccccc4)c4ccccc4)C(C)=C1C3(C)C)[C@]1(OC(C)=O)CO[C@@H]1C[C@@H]2O [PACLITAXEL] | – | 0.2 µM | – | – | – | –
CC[C@@]1(O)C(=O)OCc2c1cc1n(c2=O)Cc2cc3ccccc3nc2-1 | – | – | – | – | – | Activity (PC-3 [4]): Active
O=C(c1cccnc1)c1ccc(Br)cc1O | 85 µM | > 100 µM | 89 µM | 88.6 µM | 37 µM | –
O=C(c1cccnc1)c1cc(Br)ccc1O | 29 µM | 53.5 µM | 23.4 µM | 60.2 µM | 29 µM | –
O=C(c1cccnc1)c1ccccc1O | 31 µM | 24.6 µM | 33.7 µM | 33.4 µM | 33 µM | –
Cc1ccc(O)c(C(=O)c2cccnc2)c1 | 11 µM | 8.04 µM | 5.54 µM | 10 µM | 26 µM | Activity (PC-3 [5]): Active; Activity (PC-3 [6]): Active; Activity (PC-3 [7]): Active; Activity (PC-3 [8]): Active; Activity (PC-3 [9]): Active; Activity (PC-3 [10]): Dose-dependent effect; Activity (PC-3 [11]): Dose-dependent effect; Activity (PC-3 [12]): Active
C=CCOc1c(Cl)cccc1C(=O)c1cccnc1 | 92 µM | > 100 µM | 94 µM | > 100 µM | 100 µM | –
O=c1[nH]cc(F)c(=O)[nH]1 [FLUOROURACIL] | 0.5 µM | – | 1.3 µM | – | – | –
O=C(c1cccnc1)c1cc(Cl)cc(Cl)c1O | 27 µM | 29.6 µM | 28.8 µM | 28.7 µM | > 100 µM | –
C=CCOc1ccc(F)cc1C(=O)c1cccnc1 | > 100 µM | > 100 µM | 91 µM | > 100 µM | 93 µM | –
C=CCOc1ccc(C)cc1C(=O)c1cccnc1 | 72 µM | 84 µM | 87 µM | 98 µM | 94 µM | –
C=CCOc1ccc(Br)cc1C(=O)c1cccnc1 | 78 µM | 92 µM | 88 µM | 59 µM | 96 µM | –
C=CCOc1ccc(Cl)cc1C(=O)c1cccnc1 | > 100 µM | 54 µM | 91 µM | > 100 µM | 75 µM | –
O=C(c1cccnc1)c1cccc(Cl)c1O | 28 µM | 26.7 µM | 26 µM | 31.5 µM | 21 µM | –
C=CCOc1ccccc1C(=O)c1cccnc1 | > 100 µM | > 100 µM | 44 µM | 55 µM | > 100 µM | –
C=CCOc1c(Cl)cc(Cl)cc1C(=O)c1cccnc1 | > 100 µM | 85 µM | 52 µM | 96 µM | 34 µM | –
CO[C@@]12[C@H](COC(N)=O)C3=C(C(=O)C(C)=C(N)C3=O)N1C[C@@H]1N[C@@H]12 [MITOMYCIN] | – | – | – | 1.5 µM | – | –
C=CCOc1cc(Br)ccc1C(=O)c1cccnc1 | > 100 µM | > 100 µM | 98 µM | > 100 µM | > 100 µM | –
